Compound activity: PubChem, several laboratories
This is a sample that favours compounds with a hit; in the whole collection about 2.5% have one here.
m5-HT2A agonist – mouse HTR2A agonism via beta-arrestin recruitment; 360,000 tested, 0.66% active; CHO-K1 mHTR2A beta-arrestin complementation, luminescence; percent of 30 µM serotonin response; P35363; activation, % at 7.6 µM;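 active = activation above a run cutoff, the mean activation of all tested compounds plus 3 SD, cut at about 14% in these data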;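 also: 0% = plate median of compound wells and 100% = 30 µM serotonin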
IMP-1 inhibitor – inhibitors of Pseudomonas aeruginosa IMP-1 metallo-beta-lactamase. inhibition, % at 5.6 µM. purified IMP-1, nitrocefin hydrolysis, epi-absorbance fluorescence. 290,000 tested, 0.45% active;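 active = inhibition above the mean plus 3 SD of all compounds in the same screening run, cut at about 4.5% in these data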;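 also: 0% = IMP-1 with DMSO and 100% = DMSO wells lacking enzyme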
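Material – recombinant IMP-1 enzyme, purified · Amount – IMP-1 0.2 nM before substrate addition · Medium – HEPES buffer pH 7.1 with ZnSO4 and Brij 35 · Timing – 25 °C, 15 min preincubation, 25 min reaction · Measured by – plate fluorescence quenching by hydrolysis product, ex 480/em 530 nm · Read-out – percent enzyme inhibition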
dFosB activator – activators of mouse delta FosB homodimer | purified delta FosB, TAMRA-CDK5 oligo fluorescence polarization; percent of positive-control signal above neutral wells | activation, % at 25 µM | 340,000 tested, 0.99% active;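 active = mean activation above about 17%, with every replicate also reaching it, limit read from the data, passing the limit was not always enough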
Target sequence (P13346 whole entry, looked up): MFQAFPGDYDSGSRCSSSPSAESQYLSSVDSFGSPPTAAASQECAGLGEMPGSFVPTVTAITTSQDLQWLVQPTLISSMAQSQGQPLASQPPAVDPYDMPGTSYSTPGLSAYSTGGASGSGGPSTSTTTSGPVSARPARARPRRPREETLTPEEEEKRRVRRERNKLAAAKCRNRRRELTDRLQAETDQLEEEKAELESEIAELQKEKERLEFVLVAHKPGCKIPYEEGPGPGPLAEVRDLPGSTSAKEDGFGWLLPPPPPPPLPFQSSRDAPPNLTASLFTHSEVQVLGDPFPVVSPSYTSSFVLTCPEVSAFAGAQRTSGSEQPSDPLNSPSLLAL
VIM-2 inh – inhibitors of Pseudomonas aeruginosa VIM-2 metallo-beta-lactamase; purified VIM-2, nitrocefin hydrolysis, epi-absorbance fluorescence; inhibition, % at 5.6 µM; 290,000 tested, 0.89% active;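 active = inhibition above the mean of all tested compounds plus 3 SD, cutoff set per screening run, cut at about 7.5% in these data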;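 also: red hydrolysis product quenches plate fluorescence so inhibitors raise well fluorescence; 0% = enzyme with DMSO and 100% = DMSO without enzyme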
Starred values were filed as active, the others as inactive.

`Cc1cc2ccccc2cc1CN1CCOCC1` gave m5-HT2A agonist 1, IMP-1 inhibitor -5, dFosB activator 2 and VIM-2 inh 0.
For O=S(=O)(c1ccc(Cl)c(C(F)(F)F)c1)N1CCN(CC(O)COc2ccccc2F)CC1 (stereo not drawn) the results were m5-HT2A agonist -1, IMP-1 inhibitor -2, dFosB activator -8 and VIM-2 inh 1.
Screening CCOc1c(Br)cc(Br)cc1/C=C1\SC(N)=NC1=O returned m5-HT2A agonist -3, IMP-1 inhibitor 0, dFosB activator 25* and VIM-2 inh 0.
Cc1cc(C(F)(F)F)c2c(=O)[nH]c(=O)n(Cc3ccccc3)c2n1 was read as m5-HT2A agonist -2, IMP-1 inhibitor 7.3*, dFosB activator -3 and VIM-2 inh 3.
Screening Cc1cc(=O)oc2cc(OCC(O)Cn3ccnc3)ccc12 (stereo not drawn) returned m5-HT2A agonist 2, IMP-1 inhibitor -2, dFosB activator 1 and VIM-2 inh 10*.
COc1ccc(CNC(=O)Nc2cccc(Cl)c2)cc1 was read as m5-HT2A agonist -3, IMP-1 inhibitor -2, dFosB activator 24* and VIM-2 inh -2.
CC1(C)c2ccccc2N2CC(=O)N(CC(N)=O)C21C (stereo not drawn) was read as m5-HT2A agonist 1, IMP-1 inhibitor -1, dFosB activator 40* and VIM-2 inh 1.
For Cc1cc(Nc2cc(Cl)nc(Sc3ccc(NC(=O)C4CC4)cc3)n2)n[nH]1 the results were m5-HT2A agonist 1 and dFosB activator -1.
For CCc1nc2c(OCCOc3ccc(F)cc3)cccn2c1N(C=O)Cc1ccc(OC)cc1 the results were m5-HT2A agonist -2.
For Cc1cccc(N2C(S)=C(C#N)C(=O)NC2c2ccco2)c1 (stereo not drawn) the results were m5-HT2A agonist 3, IMP-1 inhibitor -4, dFosB activator -7 and VIM-2 inh 0.
Screening O=C(CSc1nnc(NC(=O)c2ccccc2)s1)NCC1CCCO1 (stereo not drawn) returned m5-HT2A agonist -2, IMP-1 inhibitor -3, dFosB activator -2 and VIM-2 inh 11*.
`CCOC(=O)c1cnc2c(ccc3ccccc32)c1NCCN(C)C` gave m5-HT2A agonist -10, IMP-1 inhibitor 0, dFosB activator -27 and VIM-2 inh 12*.
For CCn1c(SCC(=O)N2CCOCC2)nc2c([nH]c3ccccc32)c1=O the results were m5-HT2A agonist -2, IMP-1 inhibitor -1, dFosB activator -1 and VIM-2 inh 8.0*.
`CCN1C(=O)c2cccc3c(S(=O)(=O)Nc4ccc(O)c(C(=O)O)c4)ccc1c23` gave m5-HT2A agonist -5, IMP-1 inhibitor -3, dFosB activator -7 and VIM-2 inh 8.2*.
Screening CN(C)c1ccc(C(=S)N2CCCCCC2)cc1 returned m5-HT2A agonist 1, IMP-1 inhibitor 5.5*, dFosB activator 4 and VIM-2 inh -2.
`CCOC(CNC(=O)c1cccn2c(=O)c3c(C)c(C)sc3nc12)OCC` gave m5-HT2A agonist -1, IMP-1 inhibitor -2, dFosB activator -8 and VIM-2 inh 10*.
Screening Cc1cccn2c(=O)c3cc(C(=O)N4CCN(C(=O)c5ccco5)CC4)n(C)c3nc12 returned m5-HT2A agonist 4, IMP-1 inhibitor -3, dFosB activator -5 and VIM-2 inh 0.
CCCCNc1cc(=O)n(C)c(=O)n1C was read as m5-HT2A agonist 15*, IMP-1 inhibitor -4, dFosB activator -6 and VIM-2 inh 1.
OC1CCCN(Cc2cn(Cc3ccccc3)nc2-c2cc3ccccc3o2)C1 (stereo not drawn) was read as m5-HT2A agonist -1, IMP-1 inhibitor -1, dFosB activator -7 and VIM-2 inh -1.
Screening CN1CCN(CC(O)COC(c2ccc(Cl)cc2)c2ccc(Cl)cc2)CC1 (stereo not drawn) returned m5-HT2A agonist -12, IMP-1 inhibitor -1, dFosB activator 22* and VIM-2 inh 0.
For COc1ccc(CCNC(=O)c2cc3c(=O)n4cccc(C)c4nc3n(CCCN3CCOCC3)c2=N)cc1 the results were m5-HT2A agonist -3, IMP-1 inhibitor -3, dFosB activator 5 and VIM-2 inh 7.8*.
For Nc1ccc2nc(-c3ccc(-c4nc5ccc(N)cc5[nH]4)cc3)[nH]c2c1 the results were IMP-1 inhibitor -4 and VIM-2 inh -3.
`CCc1nn(CC(=O)NCCC(C)C)c(=O)c2cc3c(OC)cccc3n12` gave m5-HT2A agonist -4, IMP-1 inhibitor 4, dFosB activator 0 and VIM-2 inh 3.
COC(=O)c1cc(Sc2cccc(Cl)c2Cl)ccn1 was read as m5-HT2A agonist -2, IMP-1 inhibitor -2, dFosB activator -6 and VIM-2 inh 9.2*.
